Measurements collected from several papers.
KCNH2: Voltage-gated inwardly rectifying potassium channel KCNH2 (KCNH2, Homo sapiens, UniProt Q12809)

`CC(C)CC(=O)OC[C@H]1O[C@@](C#N)(c2ccc3c(N)ncnn23)[C@H](O)[C@@H]1O` gave an inhibition of -3% (KCNH2; ligand displacement; 20 µM).
For `COc1ccc(F)cc1C(=O)NCc1ccc(-c2nn([C@@H](C)C(F)(F)F)c(N)c2C(N)=O)cc1`, the Tmax was 2.5 h (human, plasma; oral, 200 mg, single dose, fasted).
For `Cc1cccc(C)c1NC(=O)C1CCCCN1` (centres unmarked), the inhibition was 19.4% (KCNH2; ion current, inhibitor, patch clamp; 100 µM).
For `N#C[C@@]1(n2ccc(N)nc2=O)O[C@H](CO)[C@@H](O)[C@H]1O`, the CC50 was over 100 µM (Caco-2; cell growth or viability).
With `CO[C@H]1/C=C/O[C@@]2(C)Oc3c(C)c(O)c4c(O)c(c(/C=N/N5CCN(C6CCCC6)CC5)c(O)c4c3C2=O)NC(=O)/C(C)=C\C=C\[C@H](C)[C@H](O)[C@@H](C)[C@@H](O)[C@@H](C)[C@H](OC(C)=O)[C@@H]1C` the MRT was 24.4 h (male Sprague-Dawley rat, plasma; intravenous, 10 mg/kg, single dose).
The IC50 of `Cc1[nH]c(C)c(S(=O)(=O)Nc2ccc(S(F)(F)(F)(F)F)cc2)c1C(=O)N1CCC(F)(F)C1` is reported as over 30 µM (KCNH2; ion current, inhibitor, patch clamp).
For `O=c1nc(NO)ccn1[C@@H]1O[C@H](CO)[C@@H](O)[C@H]1O`, the CC50 was over 100 µM (Caco-2; cell growth or viability).
The MRT(0-inf) of `CC[C@H](C)CCCCC(=O)N[C@@H](CCN)C(=O)N[C@H](C(=O)N[C@@H](CCN)C(=O)N[C@H]1CCNC(=O)[C@H]([C@@H](C)O)NC(=O)[C@H](CCN)NC(=O)[C@H](CCN)NC(=O)[C@H](CC(C)C)NC(=O)[C@@H](CC(C)C)NC(=O)[C@H](CCN)NC1=O)[C@@H](C)O` is reported as 4.88 h (male Sprague-Dawley rat, plasma; subcutaneous, 10 mg/kg).
